Tests used:
RAW264.7 [1] = assay: Selectivity index, ratio of CC50 for mouse RAW264.7 cells to IC50 for nitric oxide production in mouse RAW264.7 cells; format: functional
RAW264.7 [2] = assay: Inhibition of LPS-induced nitric oxide production in mouse RAW264.7 cells assessed as nitrite accumulation after 20 hrs; format: functional, cell-based; conditions: RAW264.7, 20 h
Method in brief: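 RAW 264.7 macrophages grown in DMEM with 10% FBS and penicillin-streptomycin at 37 °C, 5% CO2. Plated at 5 × 10⁵ cells/mL in phenol-red-free 10% FBS-DMEM for 24 h, then PBS-washed, refreshed, and given 1 μg/mL LPS ± samples for 20 h. Nitrite in supernatant measured by Griess reaction at 540 nm against a sodium nitrite standard. Inhibition calculated versus vehicle control; IC50 by nonlinear regression. L-NMMA positive control.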

RAW264.7 [3] = assay: Cytotoxicity against mouse RAW264.7 cells by MTT assay; format: cell-based

Structure (SMILES) | IC50 (RAW264.7 [2]) [µM] | Ratio CC50/IC50 (RAW264.7 [1]) | IC50 (RAW264.7 [3]) [µM]
CC(C)=CCc1c(O)ccc2c1O[C@H](c1ccc(O)cc1O)CC2=O | 12.3 | 3.9 | 47.9
CC1(C)C=Cc2c(ccc(C(=O)/C=C/c3ccc(O)cc3O)c2O)O1 | 18.8 | 3.1 | 59.2
COc1cc2oc3c(c(=O)c2c(O)c1/C=C/C(C)C)C(C=C(C)C)Oc1cc(O)ccc1-3 (stereo not drawn) | > 60 | <0.8 | 46.1
CC(C)=CCc1c(O)cc2oc(-c3ccc(O)cc3O)c(CC=C(C)C)c(=O)c2c1O [CUDRAFLAVONE C] | 52.3 | 1.1 | 59.2
C/C(=C/Cc1c(O)ccc(C(=O)/C=C/c2ccc(O)cc2)c1O)COC(=O)/C=C/c1ccc(O)cc1 [GEMICHALCONE B] | 9.3 | 3.8 | 35.1
COc1cc(/C=C/C(=O)OC/C(C)=C\Cc2c(O)ccc(C(=O)/C=C/c3ccc(O)cc3O)c2O)ccc1O [GEMICHALCONES C] | 23.9 | 1.6 | 37.6
CC(C)=CCc1c(O)ccc(C(=O)/C=C/c2ccc(O)cc2)c1O [ISOBAVACHALCONE] | 6.4 | 2.6 | 16.4

Further molecules by falling IC50 (RAW264.7 [2]), results first:

IC50 (RAW264.7 [2]) [µM] | Structure (SMILES) | Ratio CC50/IC50 (RAW264.7 [1]) | IC50 (RAW264.7 [3]) [µM]
42.1 | CC(C)=CC1Oc2cc(O)ccc2-c2oc3cc4c(c(O)c3c(=O)c21)C=CC(C)(C)O4 (stereo not drawn) [CUDRAFLAVONE A] | 1 | 42.1
19.2 | CNC(=N)NCCC[C@H](N)C(=O)O [TILARGININE] | >2.6 | > 50
18.7 | COc1cc2oc(-c3ccc(O)cc3O)c(CC=C(C)C)c(=O)c2c(O)c1/C=C/C(C)C [ARTOCARPIN] | 2.4 | 45.3
16.4 | CC(C)=CCc1c(O)ccc(C(=O)/C=C/c2ccc(O)cc2O)c1O [MORACHALCONE A] | 3.5 | 58

Reference: ChEMBL document CHEMBL1157343, “Prenylated flavonoids from the heartwood of Artocarpus communis with inhibitory activity on lipopolysaccharide-induced nitric oxide production” (J Nat Prod, 2006)
